HTR1E agonist: 5-HT1E (human) receptor agonism | CHO 5-HT1E Ga15 NFAT-bla reporter, FRET; 0% DMSO wells, 100% control agonist wells | P28566 | 0.69% of 65,000 active | activation, % at 6 µM;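 active = activation above a set limit, the screen-wide mean activation plus 3 SD, cut at about 8.5% in these data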;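 note: 100% = positive control agonist at 1 µM giving full maximal response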
Target sequence (P28566 whole entry, looked up): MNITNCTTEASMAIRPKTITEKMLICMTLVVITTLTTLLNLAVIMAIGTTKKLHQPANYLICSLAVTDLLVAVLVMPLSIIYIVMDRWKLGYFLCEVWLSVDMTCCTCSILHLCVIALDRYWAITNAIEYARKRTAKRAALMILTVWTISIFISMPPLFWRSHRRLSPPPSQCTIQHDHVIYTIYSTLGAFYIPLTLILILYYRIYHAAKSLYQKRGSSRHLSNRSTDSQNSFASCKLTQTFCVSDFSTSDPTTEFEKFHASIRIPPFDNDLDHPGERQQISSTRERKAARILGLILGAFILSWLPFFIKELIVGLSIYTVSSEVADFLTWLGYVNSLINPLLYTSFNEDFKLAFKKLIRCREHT
5-HT1A blocker: antagonists of human 5-HT1a serotonin receptor; CHO 5-HT1a Ga15 NFAT-bla reporter, antagonist mode; inhibition, % at 10 µM; 0.68% of 62,000 active; AID 612;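 active = inhibition above the mean of all tested compounds plus 3 SD, cut at about 43% in these data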;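 note: receptor stimulated by 5-CT agonist at 100 nM near EC80; beta-lactamase reporter measured by ratiometric fluorescence of a cleavable substrate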
5HT1a ag: activates the human 5-HT1a serotonin receptor; P08908; CHO 5-HT1a Ga15 NFAT-bla reporter, FRET ratio; 0% basal, 100% maximal reference agonist; activation, % at 10 µM; 0.56% of 65,000 active;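 active = activation above the screen-wide mean activation plus 3 SD, cut at about 19% in these data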;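 note: 0% = DMSO wells and 100% = 5-CT at EC100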
5HT1E antag: antagonists of human 5-HT1E serotonin receptor. P28566. CHO 5-HT1E Ga15 NFAT-bla reporter, FRET, antagonist. inhibition, % at 6 µM. 0.99% of 65,000 active. AID 571;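 active = inhibition above a set limit, the mean inhibition across every tested compound plus 3 SD, cut at about 29% in these data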;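 note: signal is the 460 over 535 nm emission ratio of beta-lactamase substrate; 0% = agonist plus DMSO wells and 100% = wells without agonist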
HEK293 NFkB inh: inhibitors of the PMA/ionomycin-induced NF-kB reporter in HEK293 cells; HEK-293 NF-kB luciferase reporter, luminescence; inhibition, % at 3 µM; 0.21% of 62,000 active; AID 465;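 active = inhibition above the mean of all tested compounds plus 3 SD, cut at about 40% in these data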;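 note: 0% = stimulated DMSO wells and 100% = 10 µM reference inhibitor 5653914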
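Signal: luciferase luminescence; Material: HEK-293 cells with stable firefly luciferase reporter driven by four HIV NF-kB elements; Probe or stimulus: PMA with ionomycin; Replication: tested once; Times: 1 h compound pretreatment, then 16 h stimulation at 37 °C, 5% CO2; Benchmarks: DMSO and 10 µM reference inhibitor; Evaluation: per-plate % inhibition versus controls.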
* hit, by the source's call; · = no result given. The list is not random: actives were taken first. Their share in the collection is about 2.6%.

SMILES	HTR1E agonist	5-HT1A blocker	5HT1a ag	5HT1E antag	HEK293 NFkB inh
COc1ccc(C(=O)NC(C)c2nnc(SCC(=O)Nc3nc4ccccc4s3)n2C)cc1 (configuration not stated)	0	-3	0	-6	8
COc1ccc(N=c2oc3cc(O)ccc3cc2C(=O)NCC2CCCO2)c(OC)c1 (configuration not stated)	19*	-119	70*	-13	11
Cc1sc2ncnc(NCCCn3ccnc3)c2c1C	1	-24	1	-4	2
COc1cc2nc3c4ccccc4n(CC#N)c3nc2cc1OC	2	-11	-2	5	5
CC(C)OC(=O)CSc1nnc(-c2cccnc2)n1N	-1	10	0	29*	12
COC(=O)c1cc2oc(C)cc2n1CC(=O)N(C)c1ccccc1	11*	-6	-1	-5	18
Cc1ccc2c(c1)c1cccc3c1n2CCN3CCC(N)=O	2	-6	8	-7	-18
Clc1ccc(-c2nc3nc4ccccc4nc3n2Cc2ccco2)cc1	0	22	-3	14	-34
CCCc1ccc(Oc2cn[nH]c2-c2ccc(O)c(C)c2O)cc1	0	39	-2	21	-9
c1ccc(-n2cnnc2SCc2cn3ccsc3n2)cc1	0	0	1	3	18
Cc1ccc(C)c(N2CCN(C(=O)COc3cc(=O)n(C)c4ccccc34)CC2)c1	0	8	-1	11	8
CC(OC(=O)c1cccs1)C(=O)NCc1ccco1 (configuration not stated)	16*	-10	5	-6	11
CCCCOc1ccc(N2C(=O)CC(N(O)c3ccccc3)C2=O)cc1 (configuration not stated)	1	9	0	34*	6
O=C(NCCc1c[nH]c2ccccc12)c1ccc(S(=O)(=O)NCc2ccco2)cc1	13*	7	1	10	19
CC(C)OC(=O)CSc1nnc(-c2cccnc2)n1Cc1ccccc1	0	-1	-1	-8	20
CCOC(=O)C1=C(N)n2c(s/c(=C\c3cccnc3)c2=O)=C(C#N)C1c1cccnc1 (configuration not stated)	19*	-9	0	-7	14
Cc1ccc(C(c2nnnn2C(C)(C)C)N(Cc2ccco2)Cc2cccs2)cc1 (configuration not stated)	0	51*	-2	0	11
O=C(CCn1nnc2ccccc21)Nc1nnc(Cc2ccc(F)cc2)s1	13*	6	-1	3	20
Cc1ccc(C(=O)CC2(O)C(=O)N(Cc3ccccc3Cl)c3ccccc32)o1 (configuration not stated)	16*	-2	0	8	10
CCOc1cccc(-c2nnc3sc(-c4cc(OC)c(OC)cc4OC)nn23)c1	2	-2	-5	-6	11
O=C(c1ccccc1)N1CCCCC(Sc2nnc3ccccn23)C1=O (configuration not stated)	0	-5	-1	9	1
COc1ccccc1N1CCN(Cc2ccsc2)CC1	21*	29	40*	0	12
CC(C)C(OC(=O)c1cccs1)C(=O)NCc1ccco1 (configuration not stated)	-1	24	-3	12	5
CCCOc1ccccc1C1CC(=O)Nc2cc3c(cc21)OCCO3 (configuration not stated)	0	75*	-1	71*	47*
CCn1c(SCC(=O)Nc2cc3oc4ccccc4c3cc2OC)nnc1-c1cccs1	-1	4	25*	5	5
SMILES	HTR1E agonist	5-HT1A blocker	5HT1a ag	5HT1E antag	HEK293 NFkB inh
CCN(CC)c1ccc(NC(=O)C2CCCN(S(=O)(=O)c3cccnc3)C2)c(C)c1 (configuration not stated)	0	-4	0	32*	19
CCOC(=O)C1CCN(C(c2cccnc2)c2c(NC(=O)c3ccco3)sc(C)c2C)CC1 (configuration not stated)	52*	18	3	-3	9
O=c1cc(CN2CCN(c3ccccc3)CC2)c2cc(O)c(-c3ccccc3)cc2o1	0	2	0	-5	19
Cc1cc(C)nc(Sc2c(C)nn(-c3ccccc3)c2C)n1	0	-8	-1	-19	18
COc1ccc(C2=NOC(C(=O)NCc3ccccc3)C2)cc1 (configuration not stated)	0	30	-3	39*	23
O=S(=O)(NCCCN1CCN(c2ccccc2F)CC1)c1cccc2cccnc12	9.1*	40	6	-5	-4
CCn1c(=O)cc(SCC(=O)NCCN2CCN(Cc3ccccc3)CC2)c2ccccc21	0	14	-5	4	5
CSc1ncccc1C(=O)OCC(=O)NC1CCS(=O)(=O)C1 (configuration not stated)	-1	-2	21*	8	8

Screening data from PubChem BioAssay.
